Assay outcomes: PubChem, several laboratories
Most compounds without a hit are left out; they make up all but 0.72% or so of the library.
AI-2 QS mod: Vibrio harveyi AI-2 quorum sensing modulators, primary screen, JMH597 strain, luminescence/OD600 ratio | activity change, % at 7.5 µM | Vibrio harveyi JMH597 AI-2 luminescence/OD600 ratio, 9 h; hits give low values; strain lacks LuxN and CqsS sensors; 0 = neutral-control median | 300,000 compounds, 0.4% hits; in the data active = activity change below about -75%, passing the limit was not always enough; inconclusive = no clear call, values can overlap the other calls;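 note: luminescence divided by OD600 gain over 9 h not by final OD600 alone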
PolyA inh: polyadenylation inhibitors in yeast reporter cells, primary screen, luminescence, S. cerevisiae. S. cerevisiae SKY197-pL101 polyadenylation reporter, beta-gal luminescence; efflux-impaired pdr1/pdr3 knockout yeast; score 100 = 6 SD above DMSO. activity score, % at 12 µM. 300,000 compounds, 0.02% hits. AID 1875, 2009;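 active = lowest replicate activity score at least 50, where 100 means six control SD above control mean; inconclusive = lowest score under 50 but half or more replicates reach 50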;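 note: yeast exposed to compound for 9 h at 30 °C; higher score means more reporter readthrough which indicates perturbed polyadenylation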
STK33 inh: inhibitors of purified STK33 kinase, primary screen, biochemical, ADP-Glo luminescence, homogeneous, cell-free; MBP phosphorylation; inhibition, % at 10 µM; 320,000 compounds, 0.073% hits; AID 2661, 2010;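 active = inhibition at or above 25%, using the most active replicate where run in duplicate; inactive = inhibition below 25%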
GSK3beta inhib: human GSK3beta kinase inhibitors, primary screen, biochemical, cell-free homogeneous, HTS. 300,000 compounds, 0.038% hits. AID 2097, 2009. GST-GSK3beta kinase, ADP-Glo luminescence, 60 min; hits give low values. activity score (negative = inhibition), % at 10 µM. Glycogen synthase kinase-3 beta (Homo sapiens), P49841;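 active = more than half of replicate wells score below -50%, meaning over 50% inhibition versus plate controls; inconclusive = some replicates but at most half score below -50%; inactive = no replicate scores below -50%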
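Test system: GST-fused GSK3beta enzyme, cell-free | Quantity: 1.6 ng GST-GSK3beta enzyme per well | Reagent: 25 µM ATP with peptide substrate | Schedule: 60 min enzyme reaction, room temperature | Signal: Luminescent ADP-Glo measurement of ADP formed | Read-out basis: Score relative to plate controls | Control set: DMSO and 20 µM GW8510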
CR mimetic SO: reduction of superoxide in aged yeast, primary screen, HTS; superoxide response (% of plate mean), % at 10 µM; 330,000 compounds, 0.18% hits; S. cerevisiae aged cells, superoxide DHE fluorescence; hits give low values;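 active = superoxide response under a set limit, about three screen SD below normal, cut at about 65% in these data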;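 note: yeast aged for seven days with compound at 30 °C before DHE staining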
GSK3A inh: blockers of GSK3A enzyme activity – biochemical, luminescence, cell-free homogeneous, HTS, primary screen. Glycogen synthase kinase-3 alpha (Homo sapiens), P49840. GSK-3 alpha kinase, ADP-Glo luminescence, 60 min. inhibition, % at 10 µM. 320,000 compounds, 0.1% hits. AID 2650, 2010;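 active = more than half of replicates show inhibition above 20%; inconclusive = some but at most half of replicates above 20% inhibition; inactive = no replicate shows inhibition above 20%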;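 note: GST-tagged GSK-3 alpha with peptide substrate and 25 µM ATP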
Target sequence (P49840 whole entry, looked up): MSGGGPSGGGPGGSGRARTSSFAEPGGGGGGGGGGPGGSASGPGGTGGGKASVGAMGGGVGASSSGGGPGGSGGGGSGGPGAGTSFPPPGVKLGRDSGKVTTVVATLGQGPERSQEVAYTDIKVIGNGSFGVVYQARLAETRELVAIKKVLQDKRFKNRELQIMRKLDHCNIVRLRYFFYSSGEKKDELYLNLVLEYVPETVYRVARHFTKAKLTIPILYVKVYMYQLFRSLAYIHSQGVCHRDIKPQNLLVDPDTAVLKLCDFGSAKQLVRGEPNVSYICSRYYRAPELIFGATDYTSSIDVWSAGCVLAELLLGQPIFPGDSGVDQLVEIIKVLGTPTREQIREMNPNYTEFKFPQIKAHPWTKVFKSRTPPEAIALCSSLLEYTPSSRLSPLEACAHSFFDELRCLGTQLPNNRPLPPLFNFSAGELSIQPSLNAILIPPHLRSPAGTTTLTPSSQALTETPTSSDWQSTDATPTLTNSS
JMH597 growth rt: Vibrio harveyi growth inhibition, confirmation, counter-screen for AI-2 quorum sensing project, JMH597 strain, OD600 absorbance; 9 h; lacks LuxN and CqsS sensors; growth inhibition, % at 7.5 µM; 750 compounds, 1% hits; AID 2726, 2010; shares compounds with AI-2 QS mod;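 active = every replicate shows growth inhibition above 50%; inconclusive = at least half, but not all, replicates pass that cutoff; inactive = fewer than half of replicates pass it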
BB721 const-QS lum: luminescence inhibition in constitutive-on V. harveyi, confirmation, counter-screen for LuxS inhibitor project, strain BB721, luminescence readout; inhibition, % at 7.5 µM; Vibrio harveyi BB721 luminescence, 9 h; shares compounds with AI-2 QS mod; 750 compounds, 95% hits;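 active = inhibition above about 80% in every replicate, not just on average, limit read from the data; inconclusive = at least half of replicates past the limit, but not all; inactive = fewer than half of replicates past the limit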
BB721 growth rt: growth inhibition of V. harveyi BB721, confirmation, cytotoxicity control for AI-2 quorum sensing inhibitors, strain BB721, absorbance OD600. shares compounds with AI-2 QS mod. growth inhibition, % at 7.5 µM. Vibrio harveyi BB721 growth, 9 h. AID 2728, 2010. 750 compounds, 3% hits;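 active = every replicate shows growth inhibition above 50%; inconclusive = at least half but not all replicates above 50% inhibition; inactive = under half of replicates above 50% inhibition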
AI-2 QS JMH597: Vibrio harveyi AI-2 signaling luminescence modulation – JMH597 strain, confirmation; 750 compounds, 97% hits; inhibition, % at 7.5 µM; Vibrio harveyi JMH597 AI-2 quorum sensing luminescence, 9 h; luxN and CqsS knockout, AI-2 only; shares compounds with AI-2 QS mod;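 active = every replicate shows more than 75% inhibition of signal versus neutral control wells; inconclusive = half to three quarters of replicates exceed 75% inhibition; inactive = fewer than half of replicates exceed 75% inhibition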
Large screens that a line does not name were inactive (follow-up assays come after a bar, where shown).

O=C1CN(C(=O)COC(=O)CCCOc2ccccc2)c2ccccc2N1	AI-2 QS mod -81.3 | JMH597 growth rt inactive | BB721 const-QS lum 93.9 | BB721 growth rt inactive | AI-2 QS JMH597 95.6
CSc1ncccc1C(=O)OCC(=O)c1ccc(S(=O)(=O)N2CCCCC2)cc1	none
Nn1c(SCC(=O)Nc2ccc(OC(F)F)cc2)nnc(Cc2ccccc2)c1=O	AI-2 QS mod -91.9 | JMH597 growth rt inactive | BB721 const-QS lum 96.3 | BB721 growth rt inconclusive | AI-2 QS JMH597 97.1
COc1ccc(Nc2nc(-c3ccccc3O)nc3ccccc23)cc1	none
CCOc1ncccc1C(=O)NCCc1ccc(Cl)cc1	none
COc1ccccc1NC(=O)CCc1nnc2ccc(N3CCC4(CC3)OCCO4)nn12	none
Cc1ccc(-c2ccc(=O)[nH]n2)cc1	none
CC(C)C[C@H](NC(=O)C1CC(=O)N(c2ccc3c(c2)OCO3)C1)C(=O)NC1CCCCC1 (stereo not given in full)	none
Cc1ccc(CNc2ccc3c(c2)ncn3C(C)(C)C)cc1	none
c1ccc2c(c1)oc1c(NCc3ccc4c(c3)OCO4)ncnc12	AI-2 QS mod -88 | JMH597 growth rt inactive | BB721 const-QS lum 93 | BB721 growth rt inactive | AI-2 QS JMH597 97
CN1C(=O)CSc2ccc(NC(=O)NCc3ccccc3)cc21	none
O=C(Nc1ccc(Oc2ccc3ccccc3c2)cc1)c1ccco1	AI-2 QS mod -96 | JMH597 growth rt inactive | BB721 const-QS lum 99 | BB721 growth rt 102 | AI-2 QS JMH597 99
CC(NC(=O)CCc1nnc(-c2ccc(-c3ccccc3)cc2)o1)c1nc2ccccc2[nH]1 (stereo not given)	none
O=S1(=O)C=C(Oc2ccc3ccccc3c2)c2ccccc21	AI-2 QS mod -83.2 | JMH597 growth rt inactive | BB721 const-QS lum 94.8 | BB721 growth rt inactive | AI-2 QS JMH597 96.0
O=C(/C=C/Sc1ccccc1)c1ccccc1	AI-2 QS mod -92 | JMH597 growth rt inactive | BB721 const-QS lum 98 | BB721 growth rt inactive | AI-2 QS JMH597 98
O=C(NCc1ccc(Cl)cc1)c1cc2ccccn2n1	AI-2 QS mod -84 | JMH597 growth rt inactive | BB721 const-QS lum 92 | BB721 growth rt inactive | AI-2 QS JMH597 95
CCc1ccc(CNc2ccc3c(c2)ncn3C)cc1	AI-2 QS mod -91 (no result: STK33 inh, GSK3A inh) | JMH597 growth rt inactive | BB721 const-QS lum 96 | BB721 growth rt inactive | AI-2 QS JMH597 98
O=C(Cn1cnc2c(nc3n2CCCCC3)c1=O)Nc1cccc(C(F)(F)F)c1	AI-2 QS mod -86 | JMH597 growth rt inactive | BB721 const-QS lum 95 | BB721 growth rt inactive | AI-2 QS JMH597 96
Cc1cc(N2CCCC2=O)ccc1S(=O)(=O)NC1CCCCC1	none
O=C(NCc1nc(-c2ccccc2)no1)c1ccc(Br)o1	AI-2 QS mod -95 | JMH597 growth rt inactive | BB721 const-QS lum 98 | BB721 growth rt inactive | AI-2 QS JMH597 99
CCc1ccc(C(=O)N/N=C/c2cccc3ccccc23)nc1	none
O=C(Nc1ccc(Oc2ccccc2)cc1)C1CCN(c2ncccn2)CC1	none
O=C(OCCc1cc2ccccc2c(=O)o1)N1CCOCC1	none (no result: AI-2 QS mod, PolyA inh, GSK3beta inhib)
COc1ccc(-c2c3c(cc(C)[n+]2[O-])oc2ccc(OC)cc23)cc1	none
CC(=O)Nc1ccc(NC(=O)Cn2cc3c(n2)CCC(C)C3)cc1 (stereo not given)	none (no result: STK33 inh, CR mimetic SO, GSK3A inh)
COc1ccccc1NC(=O)CCC(=O)OCc1ccc(Cl)cc1	none
COc1ccc(Oc2cn[nH]c2-c2ccc(O)cc2O)cc1	AI-2 QS mod -90 | JMH597 growth rt inconclusive | BB721 const-QS lum 97 | BB721 growth rt inconclusive | AI-2 QS JMH597 98
Cc1ccc(C(c2nnnn2CC2CCCO2)N2CCN(Cc3ccccc3)CC2)cc1 (stereo not given)	none
Cc1cccc2nc(CSc3nc4ccccc4[nH]3)cn12	AI-2 QS mod inconclusive | JMH597 growth rt inactive | BB721 const-QS lum 95.9 | BB721 growth rt inactive | AI-2 QS JMH597 97.5
CC(C)c1ccc(NC(=O)CSc2nc3ncccc3[nH]2)cc1	AI-2 QS mod -82.7 (no result: GSK3A inh) | JMH597 growth rt inactive | BB721 const-QS lum 92.8 | BB721 growth rt inactive | AI-2 QS JMH597 95.2
O=C(NCc1ccc(Cl)cc1)C(=O)c1c[nH]c2ccccc12	AI-2 QS mod -88.9 | JMH597 growth rt inactive | BB721 const-QS lum 96.7 | BB721 growth rt inactive | AI-2 QS JMH597 97.8
O=C(CN1C(=O)c2ccccc2S1(=O)=O)Nc1ccc(S(=O)(=O)N2CCCC2)cc1	AI-2 QS mod -95.0 | JMH597 growth rt inactive | BB721 const-QS lum 97.9 | BB721 growth rt inactive | AI-2 QS JMH597 98.1
COc1ccc(C(=O)Cn2nnc(-c3ccccc3F)n2)cc1	AI-2 QS mod -86 | JMH597 growth rt inactive | BB721 const-QS lum 95 | BB721 growth rt inactive | AI-2 QS JMH597 97
O=C(NCc1ccccc1F)Nc1ccc([N+](=O)[O-])cc1	AI-2 QS mod inconclusive | JMH597 growth rt inactive | BB721 const-QS lum 91 | BB721 growth rt inactive | AI-2 QS JMH597 93
O=S(=O)(c1cccs1)N1CCN(CC(O)COc2cccc(Br)c2)CC1 (stereo not given)	AI-2 QS mod -81.5 | JMH597 growth rt inactive | BB721 const-QS lum 87.7 | BB721 growth rt inactive | AI-2 QS JMH597 92.9
O=C(CNc1ccc(Br)cc1)c1ccc(O)cc1	AI-2 QS mod -82 | JMH597 growth rt inactive | BB721 const-QS lum 90 | BB721 growth rt inactive | AI-2 QS JMH597 93
O=C(Cn1cnc2ccccc2c1=O)Nc1ccc(N2CCOCC2)cc1	none
CCOc1ccc(/C=C/C(=O)Oc2ccc(OC)cc2)cc1	none
